Molecules are shown by their SMILES. “And” between values parts separate entries of the source, which are not always exact repeats. Equal entries are not always repeated.

The subject of one experiment is MCF-7. Put plainly: MTT anti-proliferative assay on MCF-7. The note with it: Homo sapiens, MCF7, read-out: MCF-7 (IC50). The format is cell-based. The method, boiled down:
(§1)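 Human MCF-7 and HepG2 cancer cell lines exposed to test compounds. Anti-proliferative IC50 given in μM. Each reported value is the mean of IC50 values from three separate experiments.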
A general note: Tetrazolium assays rely on reduction of a dye to a coloured formazan, in cell work by metabolically active cells.

For a further experiment, the system named is HepG2. Put plainly: MTT anti-proliferative assay on HepG2. It is filed as cell-based. The note with it: Homo sapiens, HepG2, read-out: HepG2 (IC50). The method, boiled down:
as §1

The test system of the next experiment is WI-38. Put plainly: Safety assay: cytotoxicity against normal human lung cells. The format is cell-based. In a few lines: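 Normal human lung WI-38 cells exposed to test compound for in vitro cytotoxicity. IC50 in μM is the mean of IC50 values from three separate experiments. Selectivity index = IC50 in WI-38 / IC50 in MCF-7 or HepG2 cancer cells.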
Another experiment has as its target VEGFR-2 (Homo sapiens, UniProt P35968). Nature of the experiment: biochemical.
In a further experiment the target is CDK8 (Homo sapiens, UniProt P49336). Put plainly: Kinase profiling test, CDK8. The settings on record: CDK8 IC50 (mean ± SD). The format is biochemical.
Chain of CDK8 (P49336 whole entry): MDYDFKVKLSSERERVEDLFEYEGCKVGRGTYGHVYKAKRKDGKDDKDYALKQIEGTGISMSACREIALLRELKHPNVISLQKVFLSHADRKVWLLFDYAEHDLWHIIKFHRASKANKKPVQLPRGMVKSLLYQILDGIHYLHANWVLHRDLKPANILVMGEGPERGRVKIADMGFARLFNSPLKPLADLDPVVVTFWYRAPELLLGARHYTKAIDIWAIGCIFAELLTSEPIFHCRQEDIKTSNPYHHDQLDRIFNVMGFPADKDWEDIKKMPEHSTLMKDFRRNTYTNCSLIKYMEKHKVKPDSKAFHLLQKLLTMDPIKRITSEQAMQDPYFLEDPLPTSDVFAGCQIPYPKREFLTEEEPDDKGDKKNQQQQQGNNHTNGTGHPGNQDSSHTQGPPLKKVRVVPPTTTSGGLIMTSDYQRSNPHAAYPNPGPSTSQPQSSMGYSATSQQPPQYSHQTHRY
Chain of CDK8 (P24863 whole entry partner): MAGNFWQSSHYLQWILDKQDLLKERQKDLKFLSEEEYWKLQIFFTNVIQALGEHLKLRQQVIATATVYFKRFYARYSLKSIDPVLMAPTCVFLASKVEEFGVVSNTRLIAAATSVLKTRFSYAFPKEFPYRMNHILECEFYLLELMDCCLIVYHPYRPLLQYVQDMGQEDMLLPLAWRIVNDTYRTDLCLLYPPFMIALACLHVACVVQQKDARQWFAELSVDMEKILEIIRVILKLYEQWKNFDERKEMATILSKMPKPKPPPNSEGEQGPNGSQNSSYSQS
A further experiment concerns the target PIK3α (Homo sapiens, UniProt P42336). Nature of the experiment: Kinase profiling test, PIK3α. The format is biochemical.
In another experiment the target is BRAF (Homo sapiens, UniProt P15056). Nature of the experiment: Kinase profiling test, BRAF. The format is biochemical.
Chain of BRAF (P15056 whole entry): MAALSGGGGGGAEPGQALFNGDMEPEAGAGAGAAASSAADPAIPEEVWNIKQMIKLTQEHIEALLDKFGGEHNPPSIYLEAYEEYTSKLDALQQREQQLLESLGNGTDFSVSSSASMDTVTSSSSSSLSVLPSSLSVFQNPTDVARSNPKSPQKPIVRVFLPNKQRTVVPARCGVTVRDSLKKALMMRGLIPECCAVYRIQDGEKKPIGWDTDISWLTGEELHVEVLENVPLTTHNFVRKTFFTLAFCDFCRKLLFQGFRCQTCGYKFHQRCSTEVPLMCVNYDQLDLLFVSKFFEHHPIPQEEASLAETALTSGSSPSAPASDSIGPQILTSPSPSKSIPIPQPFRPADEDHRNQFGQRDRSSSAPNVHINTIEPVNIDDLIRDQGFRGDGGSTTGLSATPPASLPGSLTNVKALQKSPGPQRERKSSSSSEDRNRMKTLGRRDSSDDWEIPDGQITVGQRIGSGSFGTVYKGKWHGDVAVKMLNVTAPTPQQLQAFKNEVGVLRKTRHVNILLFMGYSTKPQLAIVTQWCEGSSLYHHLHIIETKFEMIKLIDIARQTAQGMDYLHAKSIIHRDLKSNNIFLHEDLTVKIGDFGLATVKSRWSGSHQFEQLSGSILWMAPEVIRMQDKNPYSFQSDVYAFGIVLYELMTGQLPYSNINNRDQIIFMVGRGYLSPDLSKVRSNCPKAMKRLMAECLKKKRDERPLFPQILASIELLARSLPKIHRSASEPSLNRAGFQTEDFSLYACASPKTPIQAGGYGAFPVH
In a further experiment the target is EGFR (Homo sapiens, UniProt P00533). Put plainly: Kinase profiling test, EGFR. It is filed as biochemical.
Chain of EGFR (P00533 25-1210): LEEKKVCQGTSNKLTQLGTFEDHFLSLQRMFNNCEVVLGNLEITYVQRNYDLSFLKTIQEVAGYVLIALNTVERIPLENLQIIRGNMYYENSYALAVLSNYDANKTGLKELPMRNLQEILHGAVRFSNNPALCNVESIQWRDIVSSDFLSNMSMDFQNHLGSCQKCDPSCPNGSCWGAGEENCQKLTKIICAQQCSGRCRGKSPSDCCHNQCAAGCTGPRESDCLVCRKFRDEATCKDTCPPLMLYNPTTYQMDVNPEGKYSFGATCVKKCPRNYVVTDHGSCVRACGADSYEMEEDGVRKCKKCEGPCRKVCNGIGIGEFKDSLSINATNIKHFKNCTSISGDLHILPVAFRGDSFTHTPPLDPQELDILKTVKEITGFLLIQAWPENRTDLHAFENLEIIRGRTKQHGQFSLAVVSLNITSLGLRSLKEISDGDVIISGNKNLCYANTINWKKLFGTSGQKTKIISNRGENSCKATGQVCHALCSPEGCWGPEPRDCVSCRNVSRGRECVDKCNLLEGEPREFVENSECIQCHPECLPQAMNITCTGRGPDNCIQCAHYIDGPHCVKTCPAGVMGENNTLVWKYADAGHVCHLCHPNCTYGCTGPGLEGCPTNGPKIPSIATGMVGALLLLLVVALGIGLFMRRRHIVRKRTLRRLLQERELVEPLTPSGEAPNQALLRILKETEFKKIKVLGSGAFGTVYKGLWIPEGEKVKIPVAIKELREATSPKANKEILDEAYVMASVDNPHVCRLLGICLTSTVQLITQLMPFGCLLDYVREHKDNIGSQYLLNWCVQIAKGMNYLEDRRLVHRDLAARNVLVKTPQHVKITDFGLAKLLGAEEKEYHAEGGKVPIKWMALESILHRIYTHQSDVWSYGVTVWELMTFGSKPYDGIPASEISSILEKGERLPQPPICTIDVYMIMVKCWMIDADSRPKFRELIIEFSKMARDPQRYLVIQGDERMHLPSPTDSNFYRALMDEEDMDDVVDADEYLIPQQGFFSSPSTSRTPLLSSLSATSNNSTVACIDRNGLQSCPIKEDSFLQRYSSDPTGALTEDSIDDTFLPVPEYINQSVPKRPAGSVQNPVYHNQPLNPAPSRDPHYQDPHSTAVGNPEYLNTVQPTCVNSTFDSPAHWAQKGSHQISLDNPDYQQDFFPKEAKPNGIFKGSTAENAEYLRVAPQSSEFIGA
Experiment [1] has as its system MCF-7 cells. Nature of the experiment: Cell cycle analysis by flow cytometry. The format is cell-based. The note with it: MCF-7, 0.06 µM, 72 h. A general note: A flow cytometer gives signals particle by particle.
The test system of experiment [2] is MCF-7 cells. Nature of the experiment: Apoptosis assay. It is filed as cell-based. The settings on record: MCF-7, 0.06 µM, 72 h.
In another experiment the test system is caspase-8. Put plainly: RT-PCR caspase-8 expression in MCF-7 cells. It is filed as cell-based. The settings on record: MCF-7, 0.06 µM; control 1.
Another experiment relates to caspase-9. Put plainly: RT-PCR caspase-9 expression in MCF-7 cells. The format is cell-based. The settings on record: MCF-7, 0.06 µM; control 1.

Chain of VEGFR-2 (P35968 20-1356): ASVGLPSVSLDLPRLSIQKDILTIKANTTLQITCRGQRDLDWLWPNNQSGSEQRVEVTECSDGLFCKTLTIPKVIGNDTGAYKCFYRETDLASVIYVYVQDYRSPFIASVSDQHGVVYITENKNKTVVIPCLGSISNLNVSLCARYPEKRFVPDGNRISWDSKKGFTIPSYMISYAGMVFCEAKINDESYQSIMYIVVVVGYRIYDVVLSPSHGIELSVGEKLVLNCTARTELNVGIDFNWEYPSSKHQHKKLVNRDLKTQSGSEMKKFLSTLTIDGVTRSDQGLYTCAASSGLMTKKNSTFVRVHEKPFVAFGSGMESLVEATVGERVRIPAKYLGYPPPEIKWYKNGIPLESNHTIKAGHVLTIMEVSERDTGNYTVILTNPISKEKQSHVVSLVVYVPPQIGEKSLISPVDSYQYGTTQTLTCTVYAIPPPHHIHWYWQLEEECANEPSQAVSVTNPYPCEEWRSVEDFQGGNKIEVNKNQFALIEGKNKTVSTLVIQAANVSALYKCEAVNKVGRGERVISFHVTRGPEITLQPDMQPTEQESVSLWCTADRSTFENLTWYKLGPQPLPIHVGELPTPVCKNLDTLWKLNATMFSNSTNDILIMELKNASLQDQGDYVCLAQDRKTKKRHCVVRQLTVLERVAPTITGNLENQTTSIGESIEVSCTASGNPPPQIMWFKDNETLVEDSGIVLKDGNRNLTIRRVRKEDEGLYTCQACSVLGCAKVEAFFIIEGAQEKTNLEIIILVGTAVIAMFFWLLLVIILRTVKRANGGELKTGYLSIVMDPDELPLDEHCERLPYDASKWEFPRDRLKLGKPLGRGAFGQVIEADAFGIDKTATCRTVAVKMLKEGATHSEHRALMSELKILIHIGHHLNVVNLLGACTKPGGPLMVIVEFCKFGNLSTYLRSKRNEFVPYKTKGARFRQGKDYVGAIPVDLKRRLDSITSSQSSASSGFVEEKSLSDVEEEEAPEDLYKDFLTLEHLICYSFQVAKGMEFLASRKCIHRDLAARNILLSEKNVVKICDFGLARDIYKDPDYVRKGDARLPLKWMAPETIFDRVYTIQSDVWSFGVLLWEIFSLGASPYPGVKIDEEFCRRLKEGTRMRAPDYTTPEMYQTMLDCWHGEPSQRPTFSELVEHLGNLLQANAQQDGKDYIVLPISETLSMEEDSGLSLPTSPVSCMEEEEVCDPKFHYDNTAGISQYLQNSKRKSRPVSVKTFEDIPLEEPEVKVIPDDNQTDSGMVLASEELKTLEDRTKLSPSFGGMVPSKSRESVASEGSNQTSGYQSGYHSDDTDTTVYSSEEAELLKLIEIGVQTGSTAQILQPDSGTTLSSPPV

Regarding `CC(=O)Nc1ccc(/C(C)=N/N=c2\sc(C(C)=O)nn2-c2ccc(C)cc2)cc1` [Compound 16, N-(4-((E)-1-(((Z)-5-Acetyl-3-(p-tolyl)-1,3,4-thiadiazol-2(3H)-ylidene)hydrazono)ethyl)phenyl) acetamide], the IC50 in the experiment with MCF-7 is 1250 ± 20 nM; in the experiment on HepG2 it was 9920 ± 220 nM.
In the same order, the values of `CC(=O)c1nn(-c2ccccc2Cl)/c(=N/N=C(\C)c2ccc(NC(=O)c3ccccc3)cc2)s1` [Compound 20a, N-(4-((E)-1-(((Z)-5-Acetyl-3-(2-chlorophenyl)-1,3,4-thiadiazol-2(3H)-ylidene)hydrazono)ethyl)phenyl)benzamide] are 60 ± 10 nM and 130 ± 10 nM.
Turning to `CC(=O)c1nn(-c2ccc(C)cc2)/c(=N/N=C(\C)c2ccc(NC(=O)c3ccccc3)cc2)s1` [Compound 20b, N-(4-((E)-1-(((Z)-5-Acetyl-3-(p-tolyl)-1,3,4-thiadiazol-2(3H)-ylidene)hydrazono)ethyl)phenyl) benzamide], the IC50 in the experiment on MCF-7 was 50 ± 10 nM; in the experiment on HepG2 it was 140 ± 10 nM; in the experiment on WI-38 (Homo sapiens, WI-38, read-out: WI-38 IC50), 190 ± 10 nM; at VEGFR-2 (VEGFR-2 IC50, mean of three experiments) it was 51.1 nM and 51 nM; on VEGFR-2 (VEGFR-2 inhibition), 24 nM; against CDK8, 266 ± 58 nM. The results for the IC50 at PIK3α, on BRAF and against EGFR were 2140 ± 95 nM, 5840 ± 250 nM and 1430 ± 85 nM, respectively. Further, the “Selectivity index HepG2” value in the experiment with WI-38 (SI = IC50 in normal cells (WI-38)/IC50 in HepG2) is 1.4. In addition, the “Selectivity index MCF-7” value in the experiment with WI-38 (SI = IC50 in normal cells (WI-38)/IC50 in MCF-7) came to 3.8. Moreover, the “Cell cycle distribution % G2/M” value in the experiment with MCF-7 cells [1] (control 13.72) was found to be 11.99%. In addition, in the experiment on MCF-7 cells [1] (control 23.91), the “Cell cycle distribution % S” value is reported as 18.76%. The “Cell cycle distribution % G0-G1” value in the experiment with MCF-7 cells [1] (control 62.37) came out at 69.25%. Also, the Late apoptosis with MCF-7 cells [2] (control 0.24) is 15.99%. In the experiment on MCF-7 cells [2] (control 0.61), this molecule displayed an Early apoptosis of 18.48%. The Necrosis with MCF-7 cells [2] (control 1.43) is 4.14%. Moreover, the Total apoptosis with MCF-7 cells [2] (untreated 0.85) was determined as 34.47%. Besides, the “Caspase-8 RT-PCR (fold change)” value in the experiment with caspase-8 is 3.42 fold change and 3.4176 fold change. The “Caspase-9 RT-PCR (fold change)” value with caspase-9 is 5.44 fold change and 5.4353 fold change.
With `CCOC(=O)c1nn(-c2cccc(Cl)c2)/c(=N/N=C(\C)c2ccc(NC(=O)c3ccccc3)cc2)s1` [Compound 21a, Ethyl (Z)-5-(((E)-1-(4-benzamidophenyl)ethylidene)hydrazono)-4-(3-chlorophenyl)-4,5-dihydro-1,3,4-thiadiazole-2-carboxylate], the half-inhibitory concentration (IC50) was found to be 190 ± 10 nM in the experiment with MCF-7 and 150 ± 10 nM in the experiment with HepG2.
Turning to `CCOC(=O)c1nn(-c2cccc(Cl)c2)/c(=N/N=C(\C)c2ccc(NC(=O)c3ccc(Cl)cc3)cc2)s1` [Compound 21b, Ethyl (Z)-5-(((E)-1-(4-(4-Chlorobenzamido)phenyl)ethylidene)hydrazono)-4-(3-chlorophenyl)-4,5-dihydro-1,3,4-thiadiazole-2-carboxylate], the concentration for half-maximal inhibition (IC50) was found to be 140 ± 10 nM with MCF-7 and 130 ± 10 nM in the experiment on HepG2.
On to `CNC(=O)c1cc(Oc2ccc(NC(=O)Nc3ccc(Cl)c(C(F)(F)F)c3)cc2)ccn1` [Sorafenib, reference compound], for which the half-inhibitory concentration (IC50) is 140 ± 30 nM in the experiment on MCF-7 and 130 ± 30 nM in the experiment on HepG2.

Broadly, the IC50 is the concentration needed to halve the response being measured.

The values above are taken from paper PMC11539005 (RSC Advances, 2024).
